Test system: MS2 coat protein
Assay: apparent Kd, MS2 coat protein; higher = weaker binding; RNA-MaP array; FMN 200 µM where present
Procedure, shortened: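 Designs were transcribed by stalled E. coli RNA polymerase on Illumina sequencing-chip clusters. They were titrated with SNAP-549-labelled MS2 coat protein from 0.7 or 1.5 nM, doubling to 3 µM, without and then with constant ligand. Buffer: 100 mM Tris-HCl pH 7.5, 80 mM KCl, 4 mM MgCl2, BSA, DTT, yeast tRNA, Tween-20. Green signal was normalised to red-channel RNA signal and control-cluster median Fmax. Apparent Kd is the median of filtered per-cluster binding-curve fits.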

[1] = designed as: OFF switch for flavin mononucleotide, no ligand
[2] = ligand present: flavin mononucleotide, designed as: OFF switch for flavin mononucleotide
[3] = designed as: ON switch for flavin mononucleotide, no ligand
[4] = ligand present: flavin mononucleotide, designed as: ON switch for flavin mononucleotide

Sequence	apparent Kd [1] [nM]	apparent Kd [2] [nM]	apparent Kd [3] [nM]	apparent Kd [4] [nM]
AGAAGUAUGCAGGAUAUGGGAACCUAUUGACAUUCAGAAGGGCAUACAUGAGGAUCACCCAUGUGGCCUCCCAG	19.3	35.1		
GUGCGUGGCUAGGAUAUUGUGGAGUUUAGUCAGCGAGAAGGUGCCACAUGAGGAUCACCCAUGUGGUGUUGCUC	19.8	21.7		
UUAUUAUAUGUAGGAUAUGCAUAUUAUCAUUGUGCAGAAGGACAUGAGGAUCACCCAUGUAUAUUAUUAUUAUAUAUUAUAUAU	17.5	18.5		
CAGGUCUGAGGAUAUCCAUCUUCAUACAUGAGGAUCACCCAUGUUUCCCUCUGGGUUUUCGGAGAAGGCAGUUUUU	358	293		
CUUAAACAUGAGGAUCACCCAUGUCAGGAUAUGAUACUAUGUACUUCGGUACAUAGUAUCAGAAGGGAUAUGAA	49	64.8		
GGAGGACGAAACAUGAGGAUCACCCAUGUGUUAUAAUUAAUAUAGGAUAUGUUUAUACUUUUUGGGCAGAAGGAUGAUAAUGCU			21.9	16.9
UCGUAACGAGGAUAUACAAGGGUCAGGCCCGCCUGACACACACAUGAGGAUCACCCAUGUAGAAGGUGUAGCGC	19.4	18.4		
CCAGCGUAUGUAAGGAUAUGCUGGUCCUUGGAUCAGCAGAAGGUACAUGAGGAUCACCCAUGUGUAAUCGUUGG	20.6	56.1		
GGUACCUUUACAGGAUAUGCUAUCCUUUGGGUAGCAGAAGGGUGAUACAUGAGGAUCACCCAUGUGGUGCCAGGGCGUGAGCCC			93.2	313
UGCUAAUUGUAGAAGGGUGACAUGAGGAUCACCCAUGUUCACAUGCGAUUUACGGCGCAUGUUCCACAGGAUAUACAGUUGAGU			342	60.1
ACAUACAUUCGAGGAUAUCGGUGAACAAAUUAACGAGAAGGCGAUAAAAUUUUUAAUCUUAUGAACAUGAGGAUCACCCAUGUA			21.3	18.5
GUUUCUAUAUGUUAUAUUUAACAGUCAGAAGGUGAUACUACGACAUGAGGAUCACCCAUGUAAUUCAAGGAUAUGAACUUAAUC			1110	450
CCGGAAAGGAAGGAUAUGCUAGACGAAAGUCUAGCAGAAGGUCCUACAUGAGGAUCACCCAUGUGUCCUACCGG	47.2	60.5		
GCACUGGAUGUAGGAUAUCAGGACGAUAAGUCCUGAGAAGGACAUGAGGAUCACCCAUGUGAAAAUUACCAGUGCAAUAAUAUA	14.4	39.9		
UGGAUGUGGGUUCCACAUGAGGAUCACCCAUGUACCGAUGAGAGAAGGCGCGCUGGAUCACAGGGCGAGGAUAUCUACAUUCAA	6.06	13.1		
GGUCCGAGUGUGAGGAUAUGCUGGUCCUUGGAUCAGCAGAAGGCACAUGAGGAUCACCCAUGUGGAGACGGACC	206	538		
AAGUCGACGGUGAGGAUAUCGGUUGAACGACAGAUCGAGAAGGCACAUGAGGAUCACCCAUGUGGGUAACGUCG	19.3	31.8		
GCCUAGCCCAGGCCCACGGCAUCACAGGAUAUGCCGAUAACAUGAGGAUCACCCAUGUCAACUCCGCAGAAGGGUGAUAUCGUG			174	28.8
GAGUGGUGGAAAGGAUAUGCAUUGUUAUUCACUGUAGAAGGUUCUAACAUGAGGAUCACCCAUGUAGGACUAUUCCUGUGUUUU			13.3	12.6

Sequence	apparent Kd [1] [nM]	apparent Kd [2] [nM]	apparent Kd [3] [nM]	apparent Kd [4] [nM]
AUUUAUGGCCAGAAGGACAUGAGGAUCACCCAUGUAGGAUAUGGACGAUUUUGCUCGGCGGUUUGUUUACGAAGCACCGGUGGU			12.8	6.91
UUUUUCUGUGUGAGGAUAUACUUUGUUUGGUCGUUGUAGAAGGCACAUGAGGAUCACCCAUGUAGUUUGUUGUG	23.9	33.1		
CUUUUGUGAGGAUAUCAGUAGUAAAUAAAUAAAAUUACUACUGAGAAGGCACAUGAGGAUCACCCAUGUUCCUC	41.2	305		
CCAACGUACAAUUUAGAUCUACAUGAGGAUCACCCAUGUACGGAGGAUAUCAGCUCGUUUAGAGCUGAGAAGGCCGAAUUAAUU			342	77.4
AAUUAGGUCACAGGAUAUACUACAUCCAAUGCUGUAGAAGGGUGACACAUUCUGUGCAGACAUGAGGAUCACCCAUGUAACCAC			27.9	12.8
GUGGUCAGACAUGAGGAUCACCCAUGUGGAAUAAAUAACGUCAAGGAUAUACAAUAUAGGAUAUAGUAGAAGGUGAGAUUGGUG			114	113
UUACCACAUGAGGAUCACCCAUGUCAGGAUAUACUAUUAACUACAUUUUCUUAUUUUAGUAGAAGGGACACUUU	26	23.1		
UUUUUGUCAGGAUAUGCGUAGUAGAACAAUAGUACUACUACGUAGAAGGGACAUGAGGAUCACCCAUGUUCCUC	14.4	20.5		
AGUGUAGAGGUGAAGCGAAUUACUGAGGAUAUGACAUGAGGAUCACCCAUGUACACAUCCUCAGGUCAGAAGGCAGUGGUUCUU	5.62	4.8		
UUUGAAUAAGUGAGGAUAUACUGUUAGUAAUGAUUGUAGAAGGUACAUGAGGAUCACCCAUGUUUAUUAUUUAU	21.8	18.3		
CAGCGCUGUCGAGAGGAUAUGCGGUGAUGGACAUGAGGAUCACCCAUGUUAGCGAUAGCAUUACGGUAGAAGGCUCUACAGCUGC			239	14.2
CACUCACAUGAGGAUCACCCAUGUCCUAGCAGGUCAGGAUAUAGCUCGGAUGCGUUGAGUCUAGAAGGGACAGGUU			184	63.6
AAGUAUAGAGGAUAUAGUGAGUACUACAUGAGGAUCACCCAUGUUCUUCGUUACGUAUUUCUAGAAGGCUGAUAAA	105	248		
CUCGUUAUGUUAGGAUAUGAUGCAUCCCGAUAAUCAGAAGGAACAUGAGGAUCACCCAUGUGACAUUUGGUGAAAACAAGCCAA	6.35	7.87		
CCAUGGCAUGUAGGAUAUGUCUGACAAAGUCAGACAGAAGGACAUGAGGAUCACCCAUGUAGGAAAUAACCACAUAAGCCAUGG	6.32	5.86		
CACUGCAAUGUAGGAUAUCGACUGGAUAACAGUCGAGAAGGACAUGAGGAUCACCCAUGUAAUCCUAAUAAUAAAUAAGCAGUG	12.1	17.8		
CUUGUUUAUGUGAGGAUAUACUGUUAGUAAUGUUUGUAGAAGGUACAUGAGGAUCACCCAUGUUUAUUUCCUUU	14.2	13.1		
UGAUAGGACAGAGGAUAUACAGAUAGGAUCUACUAUCAAACAGUCCUUACAUGAGGAUCACCCAUGUAGAAGGCUGUCCUAUCU	19.8	85.8		
GAUUCGGGAGGAUAUACAUGAGGAUCACCCAUGUGUUUUUUAUGUGUUAUGUUAUCAUGUAGAAGGUUUGGGUC	151	195		

Sequence	apparent Kd [1] [nM]	apparent Kd [2] [nM]	apparent Kd [3] [nM]	apparent Kd [4] [nM]
AACUAGCUAGGAUAUACAUGAGGAUCACCCAUGUAAAAAAAAAAAAAAAGAUUUAUAUGUAGAAGGAGCUAGUA	40.1	65.8		
CUCUUGUCAGGAUAUACGUACGCUUCGGCGGCGAGGAUCAUGUAGAAGGGACAUGAGGAUCACCCAUGUUAGAC	41.6	44		
GACUGAUUGUAGAAGGUACUUGAAAAUAUUUAAUAACUCAUGUGACAUGAGGAUCACCCAUGUAGUAAGGAUAUACAUAUCACA			198	91
GGUACCAUUACAGGAUAUGCUUUCCUUUGGAAAGCAGAAGGGUGUAACAUGAGGAUCACCCAUGUGGUGCCAGGGCGUGAGCCC			659	182
AGCUACGUUUCGUAGCAGUGUCAUCGAGAAGGCCUUAAAACAUGAGGAUCACCCAUGUAUGCAUGGGAGGAUAUCGAUGAUACA			31.7	6.98
UUUAUGUCAGGAUAUGAUUAGAUCUACUUCGGUAGAUCUAAUCAGAAGGGACAUGAGGAUCACCCAUGUAGUUU	111	226		
UGUUGUUCAGGAUAUGAUGUCUUAUACAUGAGGAUCACCCAUGUGGGUCCUGAUUUGGCGUCAGAAGGGAAUGUUG	551	569		
GUCGCUAGAGGAUAUACAAUGGUAUAUGAUCCUAGUGACAUACAUGAGGAUCACCCAUGUAGAAGGCUAGUAUU	23.5	19		
UUACUCAUGUAAGGAUAUGCAGCCGUUUCGGCUGCAGAAGGUACUAUAAUACAUGAGGAUCACCCAUGUCUAUAAACUAAAGAC			84.2	45.8
CCGGAAAUGAAGGAUAUAGGUGUCGAUAGACACCUAGAAGGUCAUACAUGAGGAUCACCCAUGUGUCCUACCGG	16.1	30.6		
AAUAAGCUAGGAUAUACAUGAGGAUCACCCAUGUGAGGGCACCGCCGGCGCGGGCCCGGUAGAAGGAGCAAUAA	14.2	13.2		
GUGGUCAGACAUGAGGAUCACCCAUGUGGAAUAAAUAAGGAGAAGGAUAUUAAAUAUAGGAUAUAUAAGAAGGUCUGGUUGGUG			86.8	95.8
GCUAGUCAUGUCAGGAUAUGCAGAUCCUUGGAUCUGCAGAAGGGACAUGAGGAUCACCCAUGUGCCUAGCUAGC	41	317		
GGACAUCCCACAGGAUAUGCUGGACUUUGUCCAGCAGAAGGGUGAAGAACAUGAGGAUCACCCAUGUGGAUGUCCAUAUUUAAU			1440	95.4
AAAACAUGAGGAUCACCCAUGUAAAGAACGCUUAAUAGAUCUGAGGAUAUACUAGAAUUUAGGUAGUAGAAGGCAGUGGGUACA			46.6	30.7
UGUUGUAUUACAGGAUAUCUAUGAUUUUAAUUUAGAGAAGGGUAUUCACAUGAGGAUCACCCAUGUAUAUACGAGGAAGUUGUG			51.2	58.9
GUCCUCGGCGAGGAUAUCGGGCGGGUUUUUGUUUGAGAAGGCGUGACAUGAGGAUCACCCAUGUGGCGCGUGGG	41.6	59.3		
GGUUAAUAUCGAGGAUAUGUCUAGACACAUGAGGAUCACCCAUGUAUGUGUAUAGAAGGCGAUAUUAACAGCAUGUUACAUGCU			40.8	16
